pKi: −log10 of the molar value.
Legend:
[1] = target: T1, Amine oxidase [flavin-containing] A (Homo sapiens, UniProt P21397); assay: Inhibition of recombinant human MAO-A expressed in baculovirus infected BTI insect cells using p-tyramine as substrate incubated for 30 mins by Amplex red reagent based fluorescence analysis
T1 sequence (P21397 whole entry): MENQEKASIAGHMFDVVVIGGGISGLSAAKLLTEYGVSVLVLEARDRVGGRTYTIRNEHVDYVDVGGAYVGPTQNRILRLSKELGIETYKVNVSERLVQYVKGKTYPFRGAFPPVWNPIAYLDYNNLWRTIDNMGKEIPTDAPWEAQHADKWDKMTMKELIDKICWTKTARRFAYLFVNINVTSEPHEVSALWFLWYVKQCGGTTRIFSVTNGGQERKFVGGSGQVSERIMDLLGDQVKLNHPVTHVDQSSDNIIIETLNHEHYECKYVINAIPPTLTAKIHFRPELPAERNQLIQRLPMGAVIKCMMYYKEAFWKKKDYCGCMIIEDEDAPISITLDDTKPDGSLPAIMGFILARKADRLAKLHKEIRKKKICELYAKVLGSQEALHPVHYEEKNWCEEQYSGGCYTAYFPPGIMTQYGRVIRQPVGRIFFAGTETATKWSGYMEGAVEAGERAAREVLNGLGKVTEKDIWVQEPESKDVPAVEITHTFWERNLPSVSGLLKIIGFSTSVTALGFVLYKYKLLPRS

[2] = Ex vivo inhibition of MAOA in CD1 mouse brain homogenates assessed as inhibition of 5-HT deamination by measuring 5-HIAA metabolite levels by using at 3 mg/kg, po administered via gavage for 7 days and measured 1 hr post last dose by HPLC analysis (reference value: 0.33 +/- 0.02 ug/g); type: functional; conditions: time 7 day
[3] = Ex vivo inhibition of MAOA in CD1 mouse brain homogenates assessed as MAOA level at 1 mg/kg, po administered via gavage for 7 days and measured 1 hr post last dose by monoamine oxidase assay (reference value: 0.39 +/- 0.04 nmol/min/mg); type: functional; conditions: time 7 day
[4] = Ex vivo inhibition of MAOA in CD1 mouse brain homogenates assessed as 5-HT levels at 3 mg/kg, po administered via gavage for 7 days and measured 1 hr post last dose by ELISA kit method (reference value: 0.78 +/- 0.01 ug/g); type: functional; conditions: time 7 day
[5] = Cytotoxicity against human HepG2 cells assessed as cell viability at 7.5 uM incubated for 2 hrs by MTT assay relative to control; type: cell-based; conditions: read-out: Activity
Method in brief: (§1)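 HepG2 human hepatoma cells; viability read by MTT assay, with 0.1% DMSO as vehicle control. Viability given as % of control, mean ± SEM (n = 3); p < 0.05 taken as significant.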

[6] = Ex vivo inhibition of MAOA in CD1 mouse brain homogenates assessed as MAOA level at 3 mg/kg, po administered via gavage for 7 days and measured 1 hr post last dose by monoamine oxidase assay (reference value: 0.39 +/- 0.04 nmol/min/mg); type: functional; conditions: time 7 day
[7] = Cytotoxicity against human HepG2 cells assessed as cell viability at 30 uM incubated for 2 hrs by MTT assay relative to control; type: cell-based; conditions: read-out: Activity; method in brief: as §1
[8] = Ex vivo inhibition of MAOA in CD1 mouse brain homogenates assessed as inhibition of 5-HT deamination by measuring 5-HIAA metabolite levels by using at 1 mg/kg, po administered via gavage for 7 days and measured 1 hr post last dose by HPLC analysis (reference value: 0.33 +/- 0.02 ug/g); type: functional; conditions: time 7 day
[9] = target: T2, Amine oxidase [flavin-containing] B (Homo sapiens, UniProt P27338); assay: Reversible inhibition of human MAO-B assessed as residual enzyme activity at 4 fold IC50 incubated for 15 mins and measured before dialysis relative to control
T2 sequence (P27338 whole entry): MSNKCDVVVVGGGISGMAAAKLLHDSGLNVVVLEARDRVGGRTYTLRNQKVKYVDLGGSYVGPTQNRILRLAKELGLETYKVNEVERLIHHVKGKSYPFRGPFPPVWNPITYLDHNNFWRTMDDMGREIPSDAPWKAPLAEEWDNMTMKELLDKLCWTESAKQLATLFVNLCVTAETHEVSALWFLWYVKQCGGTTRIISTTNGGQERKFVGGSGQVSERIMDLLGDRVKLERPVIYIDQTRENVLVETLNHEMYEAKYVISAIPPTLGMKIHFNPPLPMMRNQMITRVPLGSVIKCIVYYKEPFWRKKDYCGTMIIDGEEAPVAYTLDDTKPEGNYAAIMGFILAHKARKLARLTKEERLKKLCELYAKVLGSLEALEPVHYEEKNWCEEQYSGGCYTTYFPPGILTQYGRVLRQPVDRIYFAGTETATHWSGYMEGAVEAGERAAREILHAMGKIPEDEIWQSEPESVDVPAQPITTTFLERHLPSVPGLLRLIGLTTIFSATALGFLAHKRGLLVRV
Method in brief: (§2)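 Dialysed (MWCO 12 000) at 4 °C for 24 h against 100 mM potassium phosphate pH 7.4, 5% sucrose, buffer changed twice. Dialysed and undialysed mixtures assayed together; residual activity from triplicates.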

[10] = target: T1, Amine oxidase [flavin-containing] A; assay: Reversible inhibition of human MAO-A assessed as residual enzyme activity at 4 fold IC50 incubated for 15 mins and measured before dialysis by dialysis method relative to control; method in brief: as §2
[11] = Cytotoxicity against human HepG2 cells assessed as cell viability at 15 uM incubated for 2 hrs by MTT assay relative to control; type: cell-based; conditions: read-out: Activity; method in brief: as §1
[12] = Ex vivo inhibition of MAOA in CD1 mouse brain homogenates assessed as inhibition of 5-HT deamination by measuring 5-HIAA metabolite levels by using at 10 mg/kg, po administered via gavage for 7 days and measured 1 hr post last dose by HPLC analysis (reference value: 0.33 +/- 0.02 ug/g); type: functional; conditions: time 7 day
[13] = target: T1, Amine oxidase [flavin-containing] A; assay: Reversible inhibition of human MAO-A assessed as residual enzyme activity at 4 fold IC50 incubated for 15 mins and measured 24 hrs post dialysis by dialysis method relative to control; conditions: 24.25 h, time 1455 min; method in brief: as §2
[14] = Ex vivo inhibition of MAOA in CD1 mouse brain homogenates assessed as 5-HT levels at 10 mg/kg, po administered via gavage for 7 days and measured 1 hr post last dose by ELISA kit method (reference value: 0.78 +/- 0.01 ug/g); type: functional; conditions: time 7 day
[15] = Ex vivo inhibition of MAOA in CD1 mouse brain homogenates assessed as 5-HT levels at 1 mg/kg, po administered via gavage for 7 days and measured 1 hr post last dose by ELISA kit method (reference value: 0.78 +/- 0.01 ug/g); type: functional; conditions: time 7 day
[16] = target: T2, Amine oxidase [flavin-containing] B; assay: Reversible inhibition of human MAO-B assessed as residual enzyme activity at 4 fold IC50 incubated for 15 mins and measured 24 hrs post dialysis relative to control; conditions: 24.25 h, time 1455 min; method in brief: as §2
[17] = Ex vivo inhibition of MAOA in CD1 mouse brain homogenates assessed as MAOA level at 10 mg/kg, po administered via gavage for 7 days and measured 1 hr post last dose by monoamine oxidase assay (reference value: 0.39 +/- 0.04 nmol/min/mg); type: functional; conditions: time 7 day
[18] = Ex vivo inhibition of MAOA in CD1 mouse brain homogenates assessed as MAOA level at 20 mg/kg, po administered as subchronic dose via gavage for 7 days and measured 1 hr post last dose by monoamine oxidase assay (reference value: 0.40 +/- 0.005 nmol/min/mg); type: functional; conditions: time 7 day

pKi [1]	Structure (SMILES)	Activity [2] [µg/g]	Activity [3] [nmol/min/mg]	Activity [4] [µg/g]	viability at 2 h, 7.5 µM [5] [%]	Activity [6] [nmol/min/mg]	viability at 2 h, 30 µM [7] [%]	Activity [8] [µg/g]	Activity [9] [%]	Activity [10] [%]	viability at 2 h, 15 µM [11] [%]	Activity [12] [µg/g]	Activity [13] [%]	Activity [14] [µg/g]	Activity [15] [µg/g]	Activity [16] [%]	Activity [17] [nmol/min/mg]	Activity [18] [nmol/min/mg]
8.05	COc1ccc(C2=NN(C(=O)Cn3c(=O)oc4ccc(C)cc43)C(c3cccc(OC)c3OC)C2)cc1 (centres undefined)	0.3	0.39	0.85	101	0.34	84.9	0.32	74.19	22.16	99.6	0.29	92.55	0.99	0.8	94.16	0.27	
	O=C(NCCN1CCOCC1)c1ccc(Cl)cc1 [MOCLOBEMIDE]	0.32	0.41	0.79	90.8	0.41	86	0.33	88	36	88.5	0.3	93.77	0.82	0.78	89.55	0.4	0.33
